Reference: ChEMBL document CHEMBL1154352, “Toll-like receptor 7 selective synthetic oligoribonucleotide agonists: synthesis and structure-activity relationship studies” (J Med Chem, 2009)

Columns and labels:
Assay type in all cases: functional, cell-based
PBMC [1] = assay: Immunomodulatory activity in human PBMC assessed as induction of IL12 after 24 hrs
Outline: (§1)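 Human PBMCs plated at 5 × 10^6 cells/mL; compounds dissolved in PBS added at various concentrations, 37 °C for 24 h. Supernatant cytokines/chemokines quantified with human Luminex multiplex kit.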

PBMC [2] = assay: Immunomodulatory activity in human PBMC assessed as induction of MIP1beta after 24 hrs; outline: as §1
PBMC [3] = assay: Immunomodulatory activity in human PBMC assessed as induction of IP10 after 24 hrs; outline: as §1
PBMC [4] = assay: Immunomodulatory activity in human PBMC assessed as induction of IL1-beta after 24 hrs; outline: as §1

Measured: Activity

Nc1ccn([C@@H]2O[C@H](COP(=O)(S)O[C@H]3[C@@H](O)[C@H](n4cnc5c(N)ncnc54)O[C@@H]3COP(=O)(S)O[C@H]3[C@@H](O)[C@H](n4ccc5c(=O)[nH]c(N)nc54)O[C@@H]3COP(=O)(S)O[C@H]3[C@@H](O)[C@H](n4ccc(=O)[nH]c4=O)O[C@@H]3COP(=O)(S)O[C@H]3[C@@H](O)[C@H](n4ccc5c(=O)[nH]c(N)nc54)O[C@@H]3COP(=O)(S)O[C@H]3[C@@H](O)[C@H](n4cnc5c(N)ncnc54)O[C@@H]3COP(=O)(S)O[C@H]3[C@@H](O)[C@H](n4cnc5c(N)ncnc54)O[C@@H]3CO)[C@@H](OP(=O)(S)OC[C@H]3O[C@@H](n4ccc5c(=O)[nH]c(N)nc54)[C@H](O)[C@@H]3OP(=O)(S)OC[C@H]3O[C@@H](n4ccc(N)nc4=O)[C@H](O)[C@@H]3OP(=O)(S)OC[C@H]3O[C@@H](n4ccc(=O)[nH]c4=O)[C@H](O)[C@@H]3OP(=O)(S)OC[C@H]3O[C@@H](n4ccc(=O)[nH]c4=O)[C@H](O)[C@@H]3OP(=O)(S)OCC(O)COP(=O)(S)O[C@H]3[C@@H](O)[C@H](n4ccc(=O)[nH]c4=O)O[C@@H]3COP(=O)(S)O[C@H]3[C@@H](O)[C@H](n4ccc(=O)[nH]c4=O)O[C@@H]3COP(=O)(S)O[C@H]3[C@@H](O)[C@H](n4ccc(N)nc4=O)O[C@@H]3COP(=O)(S)O[C@H]3[C@@H](O)[C@H](n4ccc5c(=O)[nH]c(N)nc54)O[C@@H]3COP(=O)(S)O[C@H]3[C@@H](O)[C@H](n4ccc(N)nc4=O)O[C@@H]3COP(=O)(S)O[C@H]3[C@@H](O)[C@H](n4cnc5c(N)ncnc54)O[C@@H]3COP(=O)(S)O[C@H]3[C@@H](O)[C@H](n4ccc5c(=O)[nH]c(N)nc54)O[C@@H]3COP(=O)(S)O[C@H]3[C@@H](O)[C@H](n4ccc(=O)[nH]c4=O)O[C@@H]3COP(=O)(S)O[C@H]3[C@@H](O)[C@H](n4ccc5c(=O)[nH]c(N)nc54)O[C@@H]3COP(=O)(S)O[C@H]3[C@@H](O)[C@H](n4cnc5c(N)ncnc54)O[C@@H]3COP(=O)(S)O[C@H]3[C@@H](O)[C@H](n4cnc5c(N)ncnc54)O[C@@H]3CO)[C@H]2O)c(=O)n1 (some centres not stated)
active: PBMC [1] Dose-dependent effect | PBMC [2] Dose-dependent effect | PBMC [3] Dose-dependent effect | PBMC [4] Dose-dependent effect

Nc1ccn([C@@H]2O[C@H](COP(=O)(S)O[C@H]3[C@@H](O)[C@H](n4cnc5c(N)ncnc54)O[C@@H]3COP(=O)(S)O[C@H]3[C@@H](O)[C@H](n4cnc5c(N)ncnc54)O[C@@H]3CO)[C@@H](OP(=O)(S)OC[C@H]3O[C@@H](n4ccc(=O)[nH]c4=O)[C@H](O)[C@@H]3OP(=O)(S)OC[C@H]3O[C@@H](n4ccc5c(=O)[nH]c(N)nc54)[C@H](O)[C@@H]3OP(=O)(S)OC[C@H]3O[C@@H](n4cnc5c(N)ncnc54)[C@H](O)[C@@H]3OP(=O)(S)OC[C@H]3O[C@@H](n4ccc(N)nc4=O)[C@H](O)[C@@H]3OP(=O)(S)OC[C@H]3O[C@@H](n4ccc5c(=O)[nH]c(N)nc54)[C@H](O)[C@@H]3OP(=O)(S)OC[C@H]3O[C@@H](n4ccc(N)nc4=O)[C@H](O)[C@@H]3OP(=O)(S)OC[C@H]3O[C@@H](n4ccc(=O)[nH]c4=O)[C@H](O)[C@@H]3OP(=O)(S)OC[C@H]3O[C@@H](n4ccc(=O)[nH]c4=O)[C@H](O)[C@@H]3OP(=O)(S)OCC(O)COP(=O)(S)O[C@H]3[C@@H](O)[C@H](n4ccc(=O)[nH]c4=O)O[C@@H]3COP(=O)(S)O[C@H]3[C@@H](O)[C@H](n4ccc(=O)[nH]c4=O)O[C@@H]3COP(=O)(S)O[C@H]3[C@@H](O)[C@H](n4ccc(N)nc4=O)O[C@@H]3COP(=O)(S)O[C@H]3[C@@H](O)[C@H](n4ccc5c(=O)[nH]c(N)nc54)O[C@@H]3COP(=O)(S)O[C@H]3[C@@H](O)[C@H](n4ccc(N)nc4=O)O[C@@H]3COP(=O)(S)O[C@H]3[C@@H](O)[C@H](n4cnc5c(N)ncnc54)O[C@@H]3COP(=O)(S)O[C@H]3[C@@H](O)[C@H](n4ccc5c(=O)[nH]c(N)nc54)O[C@@H]3COP(=O)(S)O[C@H]3[C@@H](O)[C@H](n4ccc(=O)[nH]c4=O)O[C@@H]3COP(=O)(S)O[C@H]3[C@@H](O)[C@H](n4ccc(N)nc4=O)O[C@@H]3COP(=O)(S)O[C@H]3[C@@H](O)[C@H](n4cnc5c(N)ncnc54)O[C@@H]3COP(=O)(S)O[C@H]3[C@@H](O)[C@H](n4cnc5c(N)ncnc54)O[C@@H]3CO)[C@H]2O)c(=O)n1 (some centres not stated)
active: PBMC [1] Dose-dependent effect | PBMC [2] Dose-dependent effect | PBMC [3] Dose-dependent effect | PBMC [4] Dose-dependent effect

Nc1ccn([C@@H]2O[C@H](COP(=O)(S)O[C@H]3[C@@H](O)[C@H](n4cnc5c(N)ncnc54)O[C@@H]3COP(=O)(S)O[C@H]3[C@@H](O)[C@H](n4ccc5c(=O)[nH]c(N)nc54)O[C@@H]3COP(=O)(S)O[C@H]3[C@@H](O)[C@H](n4ccc(=O)[nH]c4=O)O[C@@H]3COP(=O)(S)O[C@H]3[C@@H](O)[C@H](n4ccc(=O)[nH]c4=O)O[C@@H]3COP(=O)(S)O[C@H]3[C@@H](O)[C@H](n4cnc5c(N)ncnc54)O[C@@H]3COP(=O)(S)O[C@H]3[C@@H](O)[C@H](n4cnc5c(N)ncnc54)O[C@@H]3CO)[C@@H](OP(=O)(S)OC[C@H]3O[C@@H](n4ccc5c(=O)[nH]c(N)nc54)[C@H](O)[C@@H]3OP(=O)(S)OC[C@H]3O[C@@H](n4ccc(N)nc4=O)[C@H](O)[C@@H]3OP(=O)(S)OC[C@H]3O[C@@H](n4ccc(=O)[nH]c4=O)[C@H](O)[C@@H]3OP(=O)(S)OC[C@H]3O[C@@H](n4ccc(=O)[nH]c4=O)[C@H](O)[C@@H]3OP(=O)(S)OCC(O)COP(=O)(S)O[C@H]3[C@@H](O)[C@H](n4ccc(=O)[nH]c4=O)O[C@@H]3COP(=O)(S)O[C@H]3[C@@H](O)[C@H](n4ccc(=O)[nH]c4=O)O[C@@H]3COP(=O)(S)O[C@H]3[C@@H](O)[C@H](n4ccc(N)nc4=O)O[C@@H]3COP(=O)(S)O[C@H]3[C@@H](O)[C@H](n4ccc5c(=O)[nH]c(N)nc54)O[C@@H]3COP(=O)(S)O[C@H]3[C@@H](O)[C@H](n4ccc(N)nc4=O)O[C@@H]3COP(=O)(S)O[C@H]3[C@@H](O)[C@H](n4cnc5c(N)ncnc54)O[C@@H]3COP(=O)(S)O[C@H]3[C@@H](O)[C@H](n4ccc5c(=O)[nH]c(N)nc54)O[C@@H]3COP(=O)(S)O[C@H]3[C@@H](O)[C@H](n4ccc(=O)[nH]c4=O)O[C@@H]3COP(=O)(S)O[C@H]3[C@@H](O)[C@H](n4ccc(=O)[nH]c4=O)O[C@@H]3COP(=O)(S)O[C@H]3[C@@H](O)[C@H](n4cnc5c(N)ncnc54)O[C@@H]3COP(=O)(S)O[C@H]3[C@@H](O)[C@H](n4cnc5c(N)ncnc54)O[C@@H]3CO)[C@H]2O)c(=O)n1 (some centres not stated)
active: PBMC [1] Dose-dependent effect | PBMC [2] Dose-dependent effect | PBMC [3] Dose-dependent effect | PBMC [4] Dose-dependent effect
